Measured values: ChEMBL document CHEMBL1142014, “Synthesis and activity of 4,5-diarylimidazoles as human CB1 receptor inverse agonists” (Bioorg Med Chem Lett, 2005)
pEC50, pIC50: −log10 of the molar value.

test system: not listed separately; experiment: Oral bioavailability in rat; assay type: ADME, organism-based; settings: in vivo
In short: (§1)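 Male Sprague–Dawley rats dosed 1.0 mg/kg iv via an implanted cannula (n = 1 or 2) and 2.0 mg/kg po by gavage (n = 3). Both doses were formulated at 1 mg/mL in TWEEN 80:EtOH:water (10:23:67). Plasma drug levels were measured by LC–MS/MS after protein precipitation, and PK parameters were derived. AUC was normalised to dose.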

Row | Structure (SMILES) | bioavailability [%]
1 | Cn1c(C(=O)NC2CCCCC2)nc(-c2ccc(Cl)cc2Cl)c1-c1ccc(Cl)cc1 | 30
2 | Cn1c(C(=O)NN2CCCCC2)nc(-c2ccc(Cl)cc2Cl)c1-c1ccc(Cl)cc1 | 50

test system: not listed separately; experiment: (§2) Brain-to-plasma ratio after 4 hrs in rat; assay type: ADME, cell-free; settings: read-out: B/P
In short: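 Male Sprague-Dawley rats were given 1.0 mg/kg iv via the tail vein, formulated at 1 mg/mL in TWEEN 80:EtOH:water (10:23:67). Three rats were used at each time point (0.25, 1, 2 and 4 h). Brain and plasma concentrations were measured by LC–MS/MS, and the brain-to-plasma ratio was taken at each time.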

Row | Kp at 4 h | Structure (SMILES)
3 | 3.4 | Cn1c(C(=O)NN2CCCCC2)nc(-c2ccc(Cl)cc2Cl)c1-c1ccc(Cl)cc1

biological target: T1, Cannabinoid receptor 1 (Homo sapiens, UniProt P21554); experiment: Effective concentration against human recombinant cannabinoid receptor type 1 expressed in Chinese Hamster Ovary (CHO) cells; assay type: cell-based; settings: not given
T1 sequence (P21554 whole entry): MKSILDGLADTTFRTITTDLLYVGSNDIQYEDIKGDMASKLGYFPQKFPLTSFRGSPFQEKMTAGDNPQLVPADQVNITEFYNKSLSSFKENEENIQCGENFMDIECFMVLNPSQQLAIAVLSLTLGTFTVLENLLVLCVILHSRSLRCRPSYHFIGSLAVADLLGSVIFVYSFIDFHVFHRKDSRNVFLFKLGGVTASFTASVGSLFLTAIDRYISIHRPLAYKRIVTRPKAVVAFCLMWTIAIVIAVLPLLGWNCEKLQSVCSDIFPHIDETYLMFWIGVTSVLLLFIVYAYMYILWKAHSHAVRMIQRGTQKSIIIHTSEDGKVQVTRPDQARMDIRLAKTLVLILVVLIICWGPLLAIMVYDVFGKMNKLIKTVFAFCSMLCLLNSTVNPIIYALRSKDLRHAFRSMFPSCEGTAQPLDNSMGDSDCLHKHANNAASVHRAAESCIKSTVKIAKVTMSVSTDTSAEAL
In short: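 Functional assay on recombinant human CB1 receptor expressed in CHO cells, run in the presence of forskolin.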

Row | Structure (SMILES) | pEC50
4 | Cn1c(C(=O)NC2CCCCC2)nc(-c2ccc(Cl)cc2Cl)c1-c1ccc(Cl)cc1 | 7.74
5 | Cn1c(C(=O)NC2CCCCC2)nc(-c2ccc(Cl)cc2)c1-c1ccc(Cl)cc1 | 6.30

Other lines, results leading:

Row | pEC50 | Structure (SMILES)
6 | 7.00 | Cn1c(C(=O)NN2CCCCC2)nc(-c2ccc(Cl)cc2)c1-c1ccc(Cl)cc1
7 | 8.30 | Cn1c(C(=O)NN2CCCCC2)nc(-c2ccc(Cl)cc2Cl)c1-c1ccc(Cl)cc1

biological target: T1, Cannabinoid receptor 1; experiment: biochemical; assay type: cell-based, CHO; settings: not given

Row | Structure (SMILES) | pIC50
8 | O=C(NC1CCCCC1)c1nc(-c2ccc(Cl)cc2)c(-c2ccc(Cl)cc2)o1 | 6.30
9 | Cn1c(C(=O)NC2CCCCC2)nc(-c2ccc(Cl)cc2Cl)c1-c1ccc(Cl)cc1 | 8.40
10 | CCn1c(C(=O)NC2CCCCC2)nc(-c2ccc(Cl)cc2Cl)c1-c1ccc(Cl)cc1 | 8.39
11 | CCCCCCNC(=O)c1nc(-c2ccc(Cl)cc2)c(-c2ccc(Cl)cc2)n1C | 6.27
12 | Cn1c(C(=O)N2CCCCC2)nc(-c2ccc(Cl)cc2)c1-c1ccc(Cl)cc1 | 5.96
13 | Cn1c(C(=O)NC2CCCCCC2)nc(-c2ccc(Cl)cc2Cl)c1-c1ccc(Cl)cc1 | 8.10
14 | O=C(NC1CCCCC1)c1nc(-c2ccc(Cl)cc2Cl)c(-c2ccc(Cl)cc2Cl)o1 | 7.15
15 | Cc1ccc(-c2nc(C(=O)NC3CCCCC3)n(C)c2-c2ccc(C)cc2)cc1 | 6.05
16 | O=C(NC1CCCCC1)c1nc(-c2ccc(Cl)cc2)c(-c2ccc(Cl)cc2Cl)o1 | 6.00
17 | CN(C(=O)c1nc(-c2ccc(Cl)cc2Cl)c(-c2ccc(Cl)cc2)n1C)C1CCCCC1 | 7.15
18 | Cn1c(C(=O)NC(C)(C)C)nc(-c2ccc(Cl)cc2)c1-c1ccc(Cl)cc1 | 6.05
19 | O=C(NC1CCCCC1)c1nc(-c2ccc(Cl)cc2Cl)c(-c2ccc(Cl)cc2)o1 | 7.10
20 | Cn1c(C(=O)NN2CCCCC2)nc(-c2ccccc2)c1-c1ccccc1 | 5.72
21 | Cn1c(C(=O)NC2CCCC2)nc(-c2ccc(Cl)cc2Cl)c1-c1ccc(Cl)cc1 | 7.77
22 | Cn1c(C(=O)NC2CCCCC2)nc(-c2ccc(Cl)cc2Cl)c1-c1ccc(Cl)cc1Cl | 8.28
23 | Cn1c(C(=O)N2CCCCC2)nc(-c2ccccc2)c1-c1ccccc1 | 4.72
24 | Cn1c(C(=O)Nc2ccccc2)nc(-c2ccc(Cl)cc2Cl)c1-c1ccc(Cl)cc1 | 7.22
25 | Cn1c(C(=O)NC2CCCCC2)nc(-c2ccc(Cl)cc2)c1-c1ccc(Cl)cc1 | 6.35
26 | Cn1c(C(=O)NC2CCCCC2)nc(-c2ccc(Cl)cc2)c1-c1ccc(Cl)cc1Cl | 7.34

Results, then the compound that gave them:

Row | pIC50 | Structure (SMILES)
27 | 7.80 | Cn1c(C(=O)NN2CCCCC2)nc(-c2ccc(Cl)cc2Cl)c1-c1ccc(Cl)cc1Cl
28 | 6.72 | Cn1c(C(=O)NN2CCCCC2)nc(-c2ccc(Cl)cc2)c1-c1ccc(Cl)cc1Cl
29 | 6.33 | O=C(NN1CCCCC1)c1nc(-c2ccc(Cl)cc2)c(-c2ccc(Cl)cc2Cl)o1
30 | 6.70 | O=C(NN1CCCCC1)c1nc(-c2ccc(Cl)cc2Cl)c(-c2ccc(Cl)cc2Cl)o1
31 | 6.59 | O=C(NN1CCCCC1)c1nc(-c2ccc(Cl)cc2Cl)c(-c2ccc(Cl)cc2)o1
32 | 5.22 | O=C(NN1CCCCC1)c1nc(-c2ccc(Cl)cc2)c(-c2ccc(Cl)cc2)[nH]1
33 | 6.59 | Cn1c(C(=O)NN2CCCCC2)nc(-c2ccc(Cl)cc2)c1-c1ccc(Cl)cc1
34 | 8.21 | Cn1c(C(=O)NN2CCCCC2)nc(-c2ccc(Cl)cc2Cl)c1-c1ccc(Cl)cc1

test system: not listed separately; experiment: Plasma clearance in rat; assay type: ADME, organism-based; settings: read-out: Clp; in short: as §1

Row | Structure (SMILES) | clearance [mL/min/kg]
35 | Cn1c(C(=O)NC2CCCCC2)nc(-c2ccc(Cl)cc2Cl)c1-c1ccc(Cl)cc1 | 20
36 | Cn1c(C(=O)NN2CCCCC2)nc(-c2ccc(Cl)cc2Cl)c1-c1ccc(Cl)cc1 | 28

test system: not listed separately; experiment: as §2; assay type: ADME; settings: not given
In short: (§3)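 Male Sprague-Dawley rats given 1.0 mg/kg iv by tail vein, formulated at 1 mg/mL in TWEEN 80:EtOH:water (10:23:67). Sampled at 0.25, 1, 2 and 4 h (n = 3 per time point). Plasma and brain levels measured by LC–MS/MS and expressed as the brain/plasma ratio.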

Row | Structure (SMILES) | Kp at 4 h
37 | Cn1c(C(=O)NC2CCCCC2)nc(-c2ccc(Cl)cc2Cl)c1-c1ccc(Cl)cc1 | 2.6

test system: not listed separately; experiment: Volume distribution at steady state in rat; assay type: ADME, organism-based; settings: in vivo, read-out: Vdss; in short: as §1

Row | Structure (SMILES) | Vd [L/kg]
38 | Cn1c(C(=O)NC2CCCCC2)nc(-c2ccc(Cl)cc2Cl)c1-c1ccc(Cl)cc1 | 1.9
39 | Cn1c(C(=O)NN2CCCCC2)nc(-c2ccc(Cl)cc2Cl)c1-c1ccc(Cl)cc1 | 3.7

test system: not listed separately; experiment: Brain-to-plasma ratio after 0.25 hrs in rat; assay type: ADME; settings: not given; in short: as §3

Row | Structure (SMILES) | Kp at 0.25 h
40 | Cn1c(C(=O)NC2CCCCC2)nc(-c2ccc(Cl)cc2Cl)c1-c1ccc(Cl)cc1 | 0.8
41 | Cn1c(C(=O)NN2CCCCC2)nc(-c2ccc(Cl)cc2Cl)c1-c1ccc(Cl)cc1 | 3

test system: not listed separately; experiment: Brain-to-plasma ratio after 1 hr in rat; assay type: ADME; settings: not given; in short: as §3

Row | Structure (SMILES) | Kp at 1 h
42 | Cn1c(C(=O)NC2CCCCC2)nc(-c2ccc(Cl)cc2Cl)c1-c1ccc(Cl)cc1 | 2.1
43 | Cn1c(C(=O)NN2CCCCC2)nc(-c2ccc(Cl)cc2Cl)c1-c1ccc(Cl)cc1 | 3.6

test system: not listed separately; experiment: Brain-to-plasma ratio after 2 hrs in rat; assay type: ADME; settings: not given; in short: as §3

Row | Structure (SMILES) | Kp at 2 h
44 | Cn1c(C(=O)NC2CCCCC2)nc(-c2ccc(Cl)cc2Cl)c1-c1ccc(Cl)cc1 | 1.3
45 | Cn1c(C(=O)NN2CCCCC2)nc(-c2ccc(Cl)cc2Cl)c1-c1ccc(Cl)cc1 | 2.9

test system: not listed separately; experiment: Half life in rat; assay type: ADME; settings: in vivo; in short: as §1

Row | Structure (SMILES) | half-life [h]
46 | Cn1c(C(=O)NC2CCCCC2)nc(-c2ccc(Cl)cc2Cl)c1-c1ccc(Cl)cc1 | 1.9
47 | Cn1c(C(=O)NN2CCCCC2)nc(-c2ccc(Cl)cc2Cl)c1-c1ccc(Cl)cc1 | 2.4

test system: not listed separately; experiment: Normalised area under the concentration time curve in rat; assay type: ADME; settings: not given; in short: as §1

Row | Structure (SMILES) | AUC nom [µM·kg·h/mg]
48 | Cn1c(C(=O)NC2CCCCC2)nc(-c2ccc(Cl)cc2Cl)c1-c1ccc(Cl)cc1 | 1.8
49 | Cn1c(C(=O)NN2CCCCC2)nc(-c2ccc(Cl)cc2Cl)c1-c1ccc(Cl)cc1 | 1.3
